{"source": "ChEMBL document CHEMBL1649147", "about": "“Antistaphylococcal activity of dihydrophthalazine antifolates, a family of novel antibacterial drugs” (2009)", "format_in_all_cases": "functional", "key": {"[1]": {"system": "Staphylococcus epidermidis", "test": "Antibacterial activity against methicillin-resistant, vancomycin-intermediate coagulase-negative Staphylococcus epidermidis 225 after 38 passages by agar dilution method", "procedure,_shortened": "(§1)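 Daily serial passage for up to 50 days at 35°C for 24 h in 1 ml MHB. […] Each transfer used 10 µl from the tube nearest the MIC (1–2 dilutions below) with the same turbidity as the drug-free control. […] MICs were measured by agar dilution, with changes given as log2 steps.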"}, "[2]": {"system": "Staphylococcus epidermidis", "test": "Antibacterial activity against methicillin-resistant, Linezolid non-susceptible coagulase-negative Staphylococcus epidermidis 345 after 33 passages by agar dilution method", "procedure,_shortened": "as §1"}, "Staphylococcus aureus [3]": {"system": "Staphylococcus aureus", "test": "Antibacterial activity against vancomycin-resistant Staphylococcus aureus VRS1 after 20 passages by agar dilution method", "procedure,_shortened": "as §1"}, "[4]": {"system": "Staphylococcus epidermidis", "test": "Antibacterial activity against coagulase-negative Staphylococcus epidermidis 225 after 38 passages by agar dilution method", "procedure,_shortened": "(§2)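 Serial passage under drug. Inoculum was ~1 × 10^6 CFU/ml from overnight MHA growth, in 1 ml MHB at 35°C for 24 h. Drug ranged from 4 log2 steps above to 3 log2 steps below the MIC. […] MIC change is given as log2 steps.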"}, "Staphylococcus aureus [5]": {"system": "Staphylococcus aureus", "test": "Antibacterial activity against methicillin-resistant Staphylococcus aureus 145 after 47 passages by agar dilution method", "procedure,_shortened": "as §2"}, "Staphylococcus aureus [6]": {"system": "Staphylococcus aureus", "test": "Antibacterial activity against methicillin-resistant and vancomycin-resistant Staphylococcus aureus VRS1 after 20 passages by agar dilution method", "procedure,_shortened": "as §1"}, "Staphylococcus aureus [7]": {"system": "Staphylococcus aureus", "test": "Antibacterial activity against Staphylococcus aureus 145 after 50 passages by agar dilution method", "procedure,_shortened": "as §2"}, "Staphylococcus aureus [8]": {"system": "Staphylococcus aureus", "test": "Antibacterial activity against vancomycin-resistant Staphylococcus aureus VRS1 after 25 passages by agar dilution method", "procedure,_shortened": "as §1"}, "[9]": {"system": "Staphylococcus epidermidis", "test": "Antibacterial activity against coagulase-negative Staphylococcus epidermidis 225 after 36 passages by agar dilution method", "procedure,_shortened": "as §2"}, "Staphylococcus aureus [10]": {"system": "Staphylococcus aureus", "test": "Antibacterial activity against methicillin-resistant and vancomycin-resistant Staphylococcus aureus VRS1 after 25 passages by agar dilution method", "procedure,_shortened": "as §1"}, "[11]": {"system": "Staphylococcus epidermidis", "test": "Antibacterial activity against coagulase-negative Staphylococcus epidermidis 057 after 50 passages by agar dilution method", "procedure,_shortened": "as §2"}, "[12]": {"system": "Staphylococcus epidermidis", "test": "Antibacterial activity against coagulase-negative Staphylococcus epidermidis 225 after 50 passages by agar dilution method", "procedure,_shortened": "as §2"}}, "data": [{"smiles": "COc1cc(Cc2cnc(N)nc2N)cc(/C=C/C(=O)N2N=Cc3ccccc3C2c2cnc(N(C)C)nc2)c1OC", "note": "(configuration not stated)", "values": [{"measurement": "MIC", "setting": "[1]", "result": "> 128", "unit": "µg/mL"}, {"measurement": "MIC", "setting": "[2]", "result": "> 128", "unit": "µg/mL"}, {"measurement": "MIC", "setting": "Staphylococcus aureus [3]", "result": "> 128", "unit": "µg/mL"}, {"measurement": "MIC", "setting": "[4]", "result": "> 128", "unit": "µg/mL"}, {"measurement": "MIC", "setting": "Staphylococcus aureus [5]", "result": "> 128", "unit": "µg/mL"}, {"measurement": "MIC", "setting": "Staphylococcus aureus [6]", "result": "> 128", "unit": "µg/mL"}]}, {"smiles": "COc1cc(Cc2cnc(N)nc2N)cc(/C=C/C(=O)N2N=Cc3ccccc3C2c2cnc(N3CCOCC3)nc2)c1OC", "note": "(configuration not stated)", "values": [{"measurement": "MIC", "setting": "Staphylococcus aureus [7]", "result": 128, "unit": "µg/mL"}, {"measurement": "MIC", "setting": "Staphylococcus aureus [8]", "result": "> 128", "unit": "µg/mL"}, {"measurement": "MIC", "setting": "[9]", "result": "> 128", "unit": "µg/mL"}, {"measurement": "MIC", "setting": "Staphylococcus aureus [10]", "result": "> 128", "unit": "µg/mL"}]}, {"smiles": "COc1ncc(C2c3ccccc3C=NN2C(=O)/C=C/c2cc(Cc3cnc(N)nc3N)cc(OC)c2OC)cn1", "note": "(configuration not stated)", "values": [{"measurement": "MIC", "setting": "[11]", "result": 128, "unit": "µg/mL"}, {"measurement": "MIC", "setting": "[12]", "result": 128, "unit": "µg/mL"}]}]}
